From article PMC6635418 (Current Drug Delivery, 2019)
Values after ≈ are worked out from the molar mass of the structure shown. Blank lines part the entries; values can stand above or below the molecule they belong to.

Experiments:
[1] = cited from earlier work
[2] = Pharmacokinetics of oral topotecan with or without chrysin formulations in rats; format: in vivo
In short: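 Male Sprague-Dawley rats (250-290 g), fasted 12 h, n=3 per group. Oral BCRP substrate (10 mg/kg in saline) given alone or with test compound, free or as solid dispersion (100 mg/kg equivalent in 0.5% methylcellulose/5% PEG). Femoral arterial plasma analysed by HPLC-fluorescence (ex 350/em 527 nm), 10-1000 ng/mL. Noncompartmental: trapezoidal AUC, observed Cmax/Tmax. ANOVA with Dunnett's test.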

[3] = Solubility study in distilled water; format: physicochemical
In short: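 Each formulation, equivalent to 1 mg test compound, stirred in 1 mL distilled water at 600 rpm for 24 h at room temperature. Centrifuged at 13,000 rpm for 10 min and filtered through 0.45 µm. Filtrate diluted in ethanol and quantified by C18 HPLC-UV at 267 nm against a 0.5-20 µg/mL calibration. n=3, mean±SD.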

[4] = tested on: breast cancer resistance protein (BCRP); conditions: read-out: IC50 against mitoxantrone efflux; BCRP inhibition; cited from earlier work
[5] = male, Sprague-Dawley, rat, plasma, po, 10 mg/kg

Structure (SMILES): CCCCCCCCCCCCOCCOCCOCCOCCO [Brij®L4, polyoxyethylene (4) lauryl ether]
critical micelle concentration (CMC) [1]: 0.00097 %, w/v

AUC [2, 5]: 578 ± 37.2 ng·h/mL
Cmax [2, 5]: 109 ± 44.5 ng/mL
Tmax [2, 5]: 1.3 ± 0.66 h
Structure (SMILES): CC[C@@]1(O)C(=O)OCc2c1cc1n(c2=O)Cc2cc3c(CN(C)C)c(O)ccc3nc2-1 [Control (Topotecan Only), topotecan]

effect on oral exposure of topotecan ([2]; rats, oral, versus topotecan only): no effect
solubility at 24 h [3]: 3.04 ± 0.19 µg/mL (≈ 11.9 µM)
Structure (SMILES): O=c1cc(-c2ccccc2)oc2cc(O)cc(O)c12 [chrysin (untreated drug), 5,7-dihydroxyflavone]
IC50 [4]: 390 ± 130 nM
